As usually defined, the TD50 is the 50% point of the dose-response relation for the toxic effect studied. Lower therefore signals harm at a small dose. As a reminder, the ED50 is the dose at which the effect has come halfway, by size or by number of responders.

From ChEMBL document CHEMBL3400073, “Design, synthesis and biological evaluation of new hybrid anticonvulsants derived from N-benzyl-2-(2,5-dioxopyrrolidin-1-yl)propanamide and 2-(2,5-dioxopyrrolidin-1-yl)butanamide derivatives” (Bioorg Med Chem, 2015) come the findings set out here.

Series [1] deals with Mus musculus. Description: Anticonvulsant activity in intraperitoneally dosed Albino Swiss CD1 mouse assessed as time to peak effect by maximal electroshock test. In kind it is functional.
Series [2] deals with Mus musculus. Put plainly: Anticonvulsant activity in Albino Swiss CD1 mouse at 100 mg/kg, ip after 2 hrs by maximal electroshock test. It counts as functional, organism-based. More on the design: dose 100 mg/kg. The essentials: (§1)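 Male CD-1 mice, 16–26 g, in groups of 4, each mouse used once, were given 100 mg/kg ip (0.1 mL/10 g, methylcellulose vehicle). MES used 25 mA, 500 V, 50 Hz delivered by ear electrodes for 0.2 s, and absence of hindlimb tonic extension counted as protection. In scPTZ, mice without clonic convulsions over 30 min of observation counted as protected. Both tests were run 0.5 h or 2 h after dosing.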

Series [3] concerns Mus musculus. Description: Anticonvulsant activity in intraperitoneally dosed Albino Swiss CD1 mouse assessed as time to peak effect after 2 hrs by subcutaneous pentylenetetrazole test. It counts as functional.
The test system of series [4] is Mus musculus. Description: Neurological toxicity in Albino Swiss CD1 mouse at 100 mg/kg, ip after 0.5 hrs by rotarod test. It counts as organism-based. Further details: dose 100 mg/kg, route intraperitoneal. The conditions noted are these: in vivo. In a few lines:
(§2)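 Mice were trained on a 2 cm rod for 3 min, with unlimited trials, at least 24 h before testing. Each was then dosed ip at 100 mg/kg and tested at 10 rpm 0.5 h or 2 h later, in groups of 4. Failure to stay on the rod for at least 1 min indicated neurotoxicity.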

Series [5] has as its system Mus musculus. Put plainly: Anticonvulsant activity in intraperitoneally dosed Albino Swiss CD1 mouse after 0.5 hrs by subcutaneous pentylenetetrazole test. It counts as functional. In a few lines: (§3)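 Male CD-1 mice were dosed ip (0.1 mL/10 g, methylcellulose vehicle), at least four dose groups of 6 mice each. Protection in MES meant no hindlimb tonic extension after a 25 mA, 50 Hz, 0.2 s ear-electrode shock. Protection in scPTZ meant no clonus over 30 min.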

The nature of series [6]: Neurological toxicity in intraperitoneally dosed Albino Swiss CD1 mouse by rotarod test. In kind it is organism-based. As to conditions: in vivo, ip. In a few lines:
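Mice trained on the rotarod were given various ip doses, four groups in all, and tested at 10 rpm. Failure to stay on the rod for at least 1 min indicated neurotoxicity.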
A general note: In the rotarod test animals must keep their balance on a rotating rod.

In series [7] the test system is Mus musculus. Description: Anticonvulsant activity in intraperitoneally dosed Albino Swiss CD1 mouse after 2 hrs by subcutaneous pentylenetetrazole test. It counts as functional. In a few lines: as §3
Series [8] deals with Mus musculus. Put plainly: Anticonvulsant activity in Albino Swiss CD1 mouse at 100 mg/kg, ip after 0.5 hrs by maximal electroshock test. It counts as functional, organism-based. More on the design: dose 100 mg/kg. The essentials:
as §1

For series [9], the system named is Mus musculus. Put plainly: Neurological toxicity in Albino Swiss CD1 mouse at 100 mg/kg, ip after 2 hrs by rotarod test. Further details: dose 100 mg/kg, route intraperitoneal. The conditions noted are these: in vivo. In kind it is organism-based. The essentials:
as §2

In series [10] the test system is Mus musculus. Description: Protective index, ratio of neurotoxic TD50 in Albino Swiss CD1 mouse by rotarod test to anticonvulsant ED50 in Albino Swiss CD1 mouse by subcutaneous pentylenetetrazole test. In a few lines: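 The protective index is the rotarod TD50 divided by the MES or scPTZ ED50. Each value came from ip dosing in male CD-1 mice with probit analysis, and the reference drugs were tested under the same conditions.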

Series [11] deals with Mus musculus. Put plainly: Anticonvulsant activity in intraperitoneally dosed Albino Swiss CD1 mouse by subcutaneous pentylenetetrazole test. It counts as functional. The essentials:
as §3

The subject of series [12] is HEK293. Put plainly: Antiproliferative activity against HEK293 cells at 0.01 to 250 uM after 48 hrs by formazan based EZ4U assay. In kind it is cell-based. The conditions noted are these: human, hek293, 48 h. In a few lines:
(§4)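 HEK-293 cells (1.5 × 10^4/well) and IMR-32 cells (2 × 10^4/well) were grown in DMEM with 10% FBS for 24 h to 60% confluence. Compound was diluted from a 25 mM DMSO stock to 0.01–250 µM final, with DMSO at or below 1%, and incubated 48 h at 37 °C in 5% CO2. EZ4U reagent was added for 5 h, then absorbance was read at 492 nm.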

A short description of series [13]: Cytotoxic activity against human IMR32 cells at 0.01 to 250 uM after 48 hrs by formazan based EZ4U assay. It counts as cell-based. As to conditions: imr-32, 48 h. The essentials: as §4
Series [14] relates to Mus musculus. Description: Anticonvulsant activity in Albino Swiss CD1 mouse at 100 mg/kg, ip after 2 hrs by subcutaneous pentylenetetrazole test. In kind it is functional, organism-based. More on the design: dose 100 mg/kg. The essentials: as §1
The test system of series [15] is Mus musculus. Put plainly: Anticonvulsant activity in intraperitoneally dosed Albino Swiss CD1 mouse after 0.5 hrs by maximal electroshock test. In kind it is functional. In a few lines: as §3
(Protection in the maximal electroshock model is a classic sign of anticonvulsant action.)

The test system of series [16] is Mus musculus. Description: Ratio of protective index for […] acid to protective index for compound in intraperitoneally dosed Albino Swiss CD1 mouse.
Series [17] concerns Mus musculus. Description: Potency index, ratio of ED50 for […] acid to ED50 for compound in intraperitoneally dosed Albino Swiss CD1 mouse by subcutaneous pentylenetetrazole test. In kind it is functional.
Series [18] concerns Mus musculus. Description: Anticonvulsant activity in intraperitoneally dosed Albino Swiss CD1 mouse after 2 hrs by maximal electroshock test. In kind it is functional. In a few lines:
as §3

For series [19], the system named is Mus musculus. Put plainly: Anticonvulsant activity in Albino Swiss CD1 mouse at 100 mg/kg, ip after 0.5 hrs by subcutaneous pentylenetetrazole test. In kind it is functional, organism-based. Further details: dose 100 mg/kg. In a few lines:
as §1

In series [20] the test system is Mus musculus. Description: Anticonvulsant activity in intraperitoneally dosed Albino Swiss CD1 mouse by maximal electroshock test. It counts as functional. As to conditions: Albino Swiss CD1, ip. The essentials:
as §3

For series [21], the system named is Liver microsome. Description: Drug metabolism in human liver microsomes assessed as metabolite formation treated with 50 uM 2-(2,5-Dioxopyrrolidin-1-yl)-N-(2-fluorobenzyl)propanamide pre-incubated at 37 degC for 5 mins before addition of NADPH regeneration system measured after 120 mins by UPLC-MS/MS method. It counts as ADME. As to conditions: 2 h. In a few lines: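 Pooled human liver microsomes from adult males and females were used at 1 mg/ml in 0.1 M Tris-HCl, pH 7.4. After the 5 min preincubation, the NADPH regeneration system was added and the reaction ran for 120 min. It was quenched with cold methanol and centrifuged, and the supernatant was analysed by UPLC-MS/MS with ESI on a tandem quadrupole.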
In general terms: Liver microsomes are a subcellular fraction often used to study metabolism.

The source made the active and inactive calls. The calls are words filed in the database; no cut-off is given here. Bounds are passed on as bounds.

On to `CCC(C(=O)NCc1ccccc1F)N1C(=O)CCC1=O` (racemic), for which the Time in series [1] and in series [3] was 0.5 h in each case. Further, the result in [2] and in series [8] was inactive. Also, the Activity result in [4] and in [9] was “Non-toxic” each time. Also, the MED50 in series [5] and in [7] was 100 mg/kg in each case. The molecule further gave a TD50 in [6] of 346 mg/kg. Also, the “Ratio TD50/ED50” value in [10] is listed as 5.27. The molecule further returned an ED50 in [11] of 65.7 mg/kg.
Regarding `CC(C(=O)NCc1ccccc1F)N1C(=O)CCC1=O` (racemic), the Time in series [1] and in series [3] was 0.5 h throughout. The Activity entry in series [12], in series [4], in [9] and in [13] was “Non-toxic” throughout. Besides, the result in series [2] and in [14] was inactive. For the same molecule, the MED50 in [5] and in series [15] was 100 mg/kg throughout.
Take `CCC(C(=O)NCc1cccc(F)c1)N1C(=O)CCC1=O` (racemic): the Time in series [1] and in series [3] was 0.5 h throughout. The outcome in [2], in series [8] and in series [14] was inactive. For the same molecule, the Activity entry in series [4] and in series [9] was “Non-toxic” each time. In [5], this molecule came in with an MED50 of 100 mg/kg. Besides, the TD50 in series [6] came to 327 mg/kg. Besides, the Ratio in series [16] stood at 3.05. Besides, the “Ratio TD50/ED50” value in series [10] was determined as 6.89. In series [11], this molecule returned an ED50 of 47.4 mg/kg. Besides, the “Ratio ED50” value in series [17] is listed as 2.96.
As to `CC1CC(=O)N(C(C)C(=O)NCc2ccc(C(F)(F)F)cc2)C1=O` (racemic), in series [18], the MED50 amounted to 100 mg/kg. Moreover, the Time in series [1] and in series [3] was 2 h in each case. For the same molecule, the Activity result in series [4] and in series [9] was “Non-toxic” each time. Moreover, the result in series [19], in series [8] and in series [14] was inactive. Further, the median effective dose (ED50) in [20] is > 150 mg/kg.
Regarding `O=C(NCc1ccccc1F)C(CO)N1C(=O)CCC1=O` (centres undefined), the Drug metabolism result in series [21] is “metabolite_detected”.
